Source: PubChem BioAssay (The Scripps Research Institute Molecular Screening Center)
5-HT1A blocker: blocks the human serotonin 5-HT1a receptor | P08908 | CHO 5-HT1a Ga15 NFAT-bla reporter, antagonist mode | inhibition, % at 10 µM | actives 0.68% (n = 62,000) | AID 612;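 active = inhibition above the mean of all tested compounds plus 3 SD, cut at about 43% in these data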;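 also: receptor stimulated by 5-CT agonist at 100 nM near EC80; beta-lactamase reporter measured by ratiometric fluorescence of a cleavable substrate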
Target sequence (P08908 whole entry, looked up): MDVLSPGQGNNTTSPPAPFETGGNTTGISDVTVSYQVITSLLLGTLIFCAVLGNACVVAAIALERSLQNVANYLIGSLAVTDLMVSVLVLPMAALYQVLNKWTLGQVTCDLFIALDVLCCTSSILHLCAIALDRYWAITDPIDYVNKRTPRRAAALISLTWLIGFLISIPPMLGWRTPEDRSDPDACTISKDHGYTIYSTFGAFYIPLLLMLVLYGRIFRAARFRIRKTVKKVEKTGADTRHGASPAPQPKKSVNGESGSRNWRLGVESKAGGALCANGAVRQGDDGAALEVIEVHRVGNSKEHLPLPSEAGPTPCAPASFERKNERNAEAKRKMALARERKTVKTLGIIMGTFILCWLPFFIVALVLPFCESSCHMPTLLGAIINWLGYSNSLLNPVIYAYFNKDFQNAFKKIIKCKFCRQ
HEK293 NFkB inh: lowers PMA/ionomycin-induced NF-kB signal in HEK293 cells | HEK-293 NF-kB luciferase reporter, luminescence | inhibition, % at 3 µM | actives 0.21% (n = 62,000) | AID 465;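 active = inhibition above the mean of all tested compounds plus 3 SD, cut at about 40% in these data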;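 also: 0% = stimulated DMSO wells and 100% = 10 µM reference inhibitor 5653914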
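Timing: 1 h pretreatment, 16 h stimulation, 37 °C; system: HEK-293 cells with stable firefly luciferase reporter driven by four HIV NF-kB elements; doses: 3 µM once, 0.30% DMSO; measured by: luciferase luminescence; control set: DMSO and 10 µM reference inhibitor; repeats: single test; reagent: PMA plus ionomycin mix as NF-kB-activating stimulus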
5HT1E antag: blocks the human 5-HT1E serotonin receptor. P28566. CHO 5-HT1E Ga15 NFAT-bla reporter, FRET, antagonist. inhibition, % at 6 µM. actives 0.99% (n = 65,000). AID 571;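 active = inhibition above a set limit, the mean inhibition across every tested compound plus 3 SD, cut at about 29% in these data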;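 also: signal is the 460 over 535 nm emission ratio of beta-lactamase substrate; 0% = agonist plus DMSO wells and 100% = wells without agonist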
HTR1A agonist: activates the human 5-HT1a serotonin receptor; P08908; activation, % at 10 µM; actives 0.56% (n = 65,000); CHO 5-HT1a Ga15 NFAT-bla reporter, FRET ratio; 0% basal, 100% maximal reference agonist;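 active = activation above the screen-wide mean activation plus 3 SD, cut at about 19% in these data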;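 also: 0% = DMSO wells and 100% = 5-CT at EC100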
5HT1E ag: activates the human 5-HT1E serotonin receptor. P28566. CHO 5-HT1E Ga15 NFAT-bla reporter, FRET; 0% DMSO wells, 100% control agonist wells. activation, % at 6 µM. actives 0.69% (n = 65,000). AID 574;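 active = activation above a set limit, the screen-wide mean activation plus 3 SD, cut at about 8.5% in these data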;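 also: 100% = positive control agonist at 1 µM giving full maximal response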
* marks the source's active call; other numbers are inactive results; . = not tested or not shown. Only some compounds are listed: those with a hit (about 2.6% of all), similar ones and a draw of the others.

SMILES	5-HT1A blocker	HEK293 NFkB inh	5HT1E antag	HTR1A agonist	5HT1E ag
O=C1CC(C(=O)Nc2ccccc2)C2(CCCC2)O1 (configuration not stated)	1.3	13.5	0.7	-0.5	14.2*
CCOC(=O)C1=C(O)C(Nc2nccs2)(C(F)(F)F)N=C1C (configuration not stated)	5.8	10.5	1.7	-2.0	-0.8
N=c1c2c(-c3ccccc3)c(-c3ccccc3)n(Cc3ccco3)c2ncn1Cc1ccco1	57.4*	12.2	-7.0	-3.3	2.1
CCOC(=O)C1CCCN(CC(=O)NC2CC2)C1 (configuration not stated)	-0.9	5.5	1.8	22.1*	0.1
Cc1oc(-c2cccc(Cl)c2)nc1CN1CCCC(C(=O)NCCCN2CCOCC2)C1 (configuration not stated)	16.3	-12.7	6.3	30.2*	-0.3
CCN1C(=O)c2cccc3c(NC(=O)c4ccc(S(=O)(=O)N(C)C)cc4)ccc1c23	-6.3	21.5	1.9	88.0*	-0.1
COc1cccc(NC(=O)N2CCN(c3cccc(C)c3C)CC2)c1	0.2	12.3	-1.2	-1.6	30.0*
Cc1ccc(S(=O)(=O)NC(=O)COc2ccccc2C(N)=O)cc1	0.1	16.9	4.3	-3.6	-0.3
CCOCC(=O)N1CCc2ccccc21	6.5	-0.2	4.2	23.9*	-0.1
COc1ccc(OCC(O)CN2C(=O)NC(C)(C)C2=O)cc1 (configuration not stated)	.	.	-11.0	-0.4	-0.7
CNC(=O)N(C1=NCC(C)(C)S1)c1ccc(F)c(Cl)c1	12.4	8.9	31.1*	1.2	-0.2
CCCc1cc(=O)oc2c(C)c3occ(C)c3cc12	40.3	4.5	39.4*	-1.1	0.0
CCCCOc1ccc(C(=O)Nc2ccc(N3CCN(C)CC3)cc2)cc1	11.2	-0.5	11.0	-2.7	15.1*
O=C(CCCC(=O)N(CC(=O)NC1CCCC1)Cc1ccccc1)Nc1ccccn1	4.7	12.6	-7.0	-1.3	-1.1
CCCCCCC(=O)N(O)C1CC(=O)N(Cc2ccccc2)C1=O (configuration not stated)	29.5	-4.1	30.5*	-6.8	-0.7
O=S(=O)(Nc1nccs1)c1ccc(NS(=O)(=O)c2cccs2)cc1	-3.8	15.6	9.3	1.7	-1.3
COc1ccc(N2C(=O)C3CCCN3C2c2ccccc2OC)cc1 (configuration not stated)	-0.7	0.7	-7.2	2.4	0.6
Cc1ccc(C2c3c(oc4ccccc4c3=O)C(=O)N2c2nnc(C(C)C)s2)o1 (configuration not stated)	0.7	7.8	32.0*	-1.4	2.1
Cc1ccnc(NC(=O)COc2ccc3oc4c(c3c2)CCCC4)c1	22.5	-5.6	-6.5	-0.5	-1.2
O=S(=O)(c1cccc(S(=O)(=O)N2CCCC2)c1)c1cccc(S(=O)(=O)N2CCCC2)c1	-5.9	12.3	-5.9	-6.3	-0.9
CN(C)CCCN(CCCNC(=O)/C=N/O)Cc1ccccc1	.	.	4.7	-2.6	26.3*
Cc1cccc2cc(C#N)c(SCC(=O)N3CC(=O)Nc4ccccc43)nc12	40.1	29.6	45.0*	-2.3	-0.1
COc1ccc(C(=O)N2CCCC2)cc1	3.2	17.6	-9.5	-1.5	-0.5
c1cc2c(cc1C1=Nn3c(nnc3C3CCCCC3)SC1)OCO2	.	.	31.5*	0.8	-2.1
COCCN(CC(=O)NCc1ccccc1)C(=O)CCC(=O)Nc1ccccn1	-2.0	4.0	6.5	-2.7	-0.6
SMILES	5-HT1A blocker	HEK293 NFkB inh	5HT1E antag	HTR1A agonist	5HT1E ag
CCCCCn1c(=NC(C)=O)c(C#N)cc2c(=O)n3ccccc3nc21	-15.9	20.2	3.0	11.3	4.3
Cc1csc2ncc(C(=O)NC(C)c3ccccc3)c(=O)n12 (configuration not stated)	-21.2	0.8	-10.6	0.4	1.4
CC(=O)c1c(C)[nH]c(C(=O)N2CCc3ccccc32)c1C	-2.5	16.3	-4.0	0.2	0.8
Cc1nn(Cc2ccccc2Cl)c(C)c1C(=O)Nc1nnc(C2CC2)s1	-19.5	52.4*	-3.0	1.4	-0.1
O=C(CCNC(=O)Cn1ccc2ccccc2c1=O)NCCN1CCc2ccccc2C1	2.0	1.6	-4.7	-0.2	1.2
COC(=O)CSc1ncnc2c1sc1nc(-c3ccco3)c3c(c12)CC(C)(C)OC3	.	.	1.1	1.4	-0.2
Cc1ccc(S(=O)(=O)N2CCC(C(=O)OCC(=O)N3CCc4ccccc43)CC2)cc1	-3.9	2.8	-7.4	1.7	-0.2
Cc1c(O)c(CN2CCCC(C)C2)cc2c3c(c(=O)oc12)CCC3 (configuration not stated)	.	.	-6.3	3.4	0.0
CC(C)c1nc2sc3c(NCc4ccco4)ncnc3c2c2c1COC(C)(C)C2	17.7	24.7	55.8*	8.9	-0.4
COc1cc2c(cc1OC)/C(=C/C#N)NC(C)(C)C2	46.1*	11.9	43.9*	-0.7	-1.4
O=C1c2ccccc2NC(c2ccco2)N1O (configuration not stated)	1.8	6.4	2.3	-3.0	-0.4
COc1ccc(C2N(c3ccc(OC)cc3)C(=O)C3CCCN32)cc1 (configuration not stated)	6.5	-1.0	-1.6	1.4	0.0
CCN(CC)CCCNC(=O)N[C@@H](Cc1ccccc1)C(=O)O	-3.6	10.1	-7.0	-1.1	0.2
O=C(c1cnn(-c2nc3ccccc3s2)c1)c1ccccc1O	-6.8	7.4	11.8	21.2*	-0.2
C=CCn1c(=N)c(C(=O)NCCCOC)cc2c(=O)n3cc(C)ccc3nc21	-34.0	-6.1	-5.0	14.6	4.3
CN(C(=O)c1cc2n(n1)C(C(F)(F)F)CC(c1ccco1)N2)c1ccccc1 (configuration not stated)	19.0	15.7	0.0	-0.6	-1.2
O=C1c2ccccc2C(=O)N1CCc1nc2ccccc2c(=O)n1Cc1ccco1	9.8	3.4	0.0	2.0	-0.7
OC(COc1c(F)cc(Br)cc1F)CN1CCN(c2ccc(F)cc2)CC1 (configuration not stated)	62.7*	1.3	-7.1	8.6	1.9
COc1ccc(CNc2nc(-c3cccnc3)nn2C(=O)c2cccs2)cc1	36.0	14.7	31.0*	0.0	0.3
CCCOc1ccc2nc(NC(=O)OC)[nH]c2c1	.	.	73.2*	-1.5	-0.1
COc1ccc(C2C(C(=O)N3CCCC3)c3cc(OC)c(OC)cc3C(=O)N2C)cc1OC (configuration not stated)	-2.9	7.7	-7.3	-1.7	-0.2
O=S(CCc1ccncc1)Cc1ccccc1 (configuration not stated)	.	.	5.9	39.9*	0.2
O=C(O)c1ccc(COc2ccccc2Cl)cc1	-1.9	1.0	4.8	-1.7	-0.2
c1ccc(Nc2cc(-c3ccccc3)nc3ncnn23)cc1	4.2	19.6	18.6	-0.8	0.2
COC(=O)CC1Oc2ccccc2N(Cc2ccccc2)C1=O (configuration not stated)	-0.5	-2.0	-14.7	-1.6	0.0
CCCn1c(SCC(=O)N2CCN(S(=O)(=O)c3ccc(Cl)cc3)CC2)n[nH]c1=O	1.5	14.7	10.3	-0.3	9.0*
COc1ccc(C2CC(c3ccc(Cl)cc3)n3nc(N)nc3N2)cc1 (configuration not stated)	4.4	7.0	-8.1	-0.5	0.8
O=C(c1ccccc1)C(CCC(CN1CCOCC1)C(=O)c1ccccc1)CN1CCOCC1 (configuration not stated)	.	.	12.6	2.5	0.2
CCN1CCN(C(=O)C2c3cc(OC)c(OC)cc3C(=O)N(C)C2c2ccc(SC)cc2)CC1 (configuration not stated)	59.7*	10.7	-1.0	-0.7	-1.0
